Data reported in ChEMBL document CHEMBL4732167, “Structure based design, synthesis, and biological evaluation of imidazole derivatives targeting dihydropteroate synthase enzyme” (Bioorg Med Chem Lett, 2021).
In brackets after ≈: the same amount, converted by molar mass.

Legend:
Streptococcus pyogenes = test: Antibacterial activity against Streptococcus pyogenes MTCC 442 assessed as bacterial growth inhibition; format: functional
Staphylococcus aureus [1] = test: Antibacterial activity against Staphylococcus aureus MTCC 96 assessed as bacterial growth inhibition; format: functional
Escherichia coli = test: Antibacterial activity against Escherichia coli MTCC 443 assessed as bacterial growth inhibition; format: functional
Pseudomonas aeruginosa = test: Antibacterial activity against Pseudomonas aeruginosa MTCC 1688 assessed as bacterial growth inhibition; format: functional
[2] = Antioxidant activity assessed as DPPH radical scavenging activity at 100 ug/ml (reference value: 22 to 40.2 %); format: functional; conditions: dose 100.0 µg/ml
In short: (§1)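 DPPH radical scavenging was measured at 0, 25, 50, 75 and 100 µg/ml of each compound. Ascorbic acid was the reference.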

Bacteria = test: Antibacterial activity against ESBL-producing bacteria assessed as bacterial growth inhibition; format: functional
In short: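 Values are minimum inhibitory concentrations (MIC) in µg/mL, determined at an outside microbiology laboratory.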

[3] = Antioxidant activity assessed as DPPH radical scavenging activity at 25 ug/ml (reference value: 22 to 40.2 %); format: functional; conditions: dose 25.0 µg/ml; in short: as §1
[4] = Antioxidant activity assessed as DPPH radical scavenging activity at 50 ug/ml (reference value: 22 to 40.2 %); format: functional; conditions: dose 50.0 µg/ml; in short: as §1
[5] = Antioxidant activity assessed as hydrogen peroxide radical scavenging activity at 100 ug/ml (reference value: 23.6 to 43.1 %); format: functional; conditions: dose 100.0 µg/ml
In short: (§2)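 Hydrogen peroxide scavenging was measured across a compound series of 0, 25, 50, 75 and 100 µg/ml.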

[6] = Antioxidant activity assessed as nitric oxide radical scavenging activity at 100 ug/ml (reference value: 25.8 to 41.6 %); format: functional; conditions: dose 100.0 µg/ml
In short: (§3)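 Nitric oxide radical scavenging was tested at 0, 25, 50, 75 and 100 µg/ml of compound.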

[7] = Antioxidant activity assessed as nitric oxide radical scavenging activity at 75 ug/ml (reference value: 25.8 to 41.6 %); format: functional; conditions: dose 75.0 µg/ml; in short: as §3
Candida albicans = test: Antifungal activity against Candida albicans MTCC 227 assessed as fungal growth inhibition; format: functional
[8] = Antioxidant activity assessed as hydrogen peroxide radical scavenging activity at 50 ug/ml (reference value: 23.6 to 43.1 %); format: functional; conditions: dose 50.0 µg/ml; in short: as §2
[9] = Antioxidant activity assessed as nitric oxide radical scavenging activity at 50 ug/ml (reference value: 25.8 to 41.6 %); format: functional; conditions: dose 50.0 µg/ml; in short: as §3
[10] = Antioxidant activity assessed as hydrogen peroxide radical scavenging activity at 75 ug/ml (reference value: 23.6 to 43.1 %); format: functional; conditions: dose 75.0 µg/ml; in short: as §2
[11] = Antioxidant activity assessed as DPPH radical scavenging activity at 75 ug/ml (reference value: 22 to 40.2 %); format: functional; conditions: dose 75.0 µg/ml; in short: as §1
Aspergillus niger = test: Antifungal activity against Aspergillus niger MTCC 282 assessed as fungal growth inhibition; format: functional
Plasmodium falciparum = test: Antimalarial activity against Plasmodium falciparum assessed as parasite growth inhibition; format: functional, organism-based
[12] = Antioxidant activity assessed as hydrogen peroxide radical scavenging activity at 25 ug/ml (reference value: 23.6 to 43.1 %); format: functional; conditions: dose 25.0 µg/ml; in short: as §2
Aspergillus clavatus = test: Antifungal activity against Aspergillus clavatus MTCC 1323 assessed as fungal growth inhibition; format: functional
[13] = Antioxidant activity assessed as nitric oxide radical scavenging activity at 25 ug/ml (reference value: 25.8 to 41.6 %); format: functional; conditions: dose 25.0 µg/ml; in short: as §3
Staphylococcus aureus [14] = test: Antibacterial activity against methicillin-resistant Staphylococcus aureus assessed as inhibition of bacterial growth; format: functional
In short: (§4)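 Growth inhibition of the drug-resistant strain was read out as the minimum inhibitory concentration (MIC), reported in µg/mL. The same protocol was also run on an ESBL strain.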

[15] = system: Mycobacterium tuberculosis; test: Antibacterial activity against Mycobacterium tuberculosis H37Rv assessed as bacterial growth inhibition; format: functional
Enterococcus = test: Antibacterial activity against vancomycin-resistant Enterococcus assessed as inhibition of bacterial growth; format: functional; in short: as §4

Row | Molecule | MIC (Streptococcus pyogenes) [µg/mL] | MIC (Staphylococcus aureus [1]) [µg/mL] | MIC (Escherichia coli) [µg/mL] | MIC (Pseudomonas aeruginosa) [µg/mL] | Activity [2] [%] | MIC (Bacteria) [µg/mL] | Activity [3] [%] | Activity [4] [%] | Activity [5] [%] | Activity [6] [%] | Activity [7] [%] | MFC (Candida albicans) [µg/mL] | Activity [8] [%] | Activity [9] [%] | Activity [10] [%] | Activity [11] [%] | MFC (Aspergillus niger) [µg/mL] | IC50 (Plasmodium falciparum) [µg/mL] | Activity [12] [%] | MFC (Aspergillus clavatus) [µg/mL] | other results
1 | CCn1cc(C(=O)O)c(=O)c2cc(F)c(N3CCNCC3)cc21 [NORFLOXACIN] | 10 (≈ 31.3 µM) | 10 (≈ 31.3 µM) | 10 (≈ 31.3 µM) | 10 (≈ 31.3 µM) | – | – | – | – | – | – | – | – | – | – | – | – | – | – | – | – | –
2 | CC(=O)c1c(C)nc(SCC(=O)Nc2ccc(OC(=O)c3ccc(Cl)cc3)cc2)n1-c1ccc(Cl)cc1 | 100 (≈ 180 µM) | 125 (≈ 225 µM) | 250 (≈ 451 µM) | 100 (≈ 180 µM) | 84.5 | 1000 (≈ 1800 µM) | 36.9 | 49.3 | 93.6 | 89.4 | 81.9 | > 1000 | 66.6 | 58.3 | 80 | 64.9 | > 1000 | 0.46 (≈ 0.83 µM) | 50.8 | > 1000 | Activity [13]: 41.8%
3 | COc1ccc(-n2c(SCC(=O)Nc3ccc(OC(=O)c4cccs4)cc3)nc(C)c2C(C)=O)cc1 | 50 (≈ 95.9 µM) | 25 (≈ 47.9 µM) | 12.5 (≈ 24 µM) | 12.5 (≈ 24 µM) | 81.6 | 62.5 (≈ 120 µM) | 46.8 | 56.1 | 82.3 | 81.7 | 76.8 | 1000 (≈ 1920 µM) | 61 | 69.1 | 76.4 | 68.1 | 500 (≈ 959 µM) | 0.45 (≈ 0.863 µM) | 39.4 | 500 (≈ 959 µM) | MIC (Staphylococcus aureus [14]): 100 µg/mL (≈ 192 µM); MIC [15]: 25 µg/mL (≈ 47.9 µM); MIC (Enterococcus): 100 µg/mL (≈ 192 µM); Activity [13]: 42.3%
4 | COc1ccc(-n2c(SCC(=O)Nc3ccc(OC(=O)c4ccco4)cc3)nc(C)c2C(C)=O)cc1 | 125 (≈ 247 µM) | 250 (≈ 495 µM) | 125 (≈ 247 µM) | 100 (≈ 198 µM) | 85.2 | 500 (≈ 989 µM) | 32.5 | 47.1 | 90 | 84.5 | 78.9 | 250 (≈ 495 µM) | 69.9 | 59.3 | 81 | 66.2 | > 1000 | 0.78 (≈ 1.54 µM) | 59.3 | > 1000 | MIC (Staphylococcus aureus [14]): 500 µg/mL (≈ 989 µM); MIC [15]: 62.5 µg/mL (≈ 124 µM); MIC (Enterococcus): 250 µg/mL (≈ 495 µM); Activity [13]: 37.7%
5 | CC(=O)c1c(C)nc(SCC(=O)Nc2ccc(OCc3ccc(Cl)cc3)cc2)n1-c1ccc(Cl)cc1 | 100 (≈ 185 µM) | 100 (≈ 185 µM) | 250 (≈ 463 µM) | 125 (≈ 231 µM) | 85.7 | 500 (≈ 925 µM) | 41.2 | 51.7 | 89.7 | 88.8 | 80.6 | 1000 (≈ 1850 µM) | 59.4 | 64.3 | 75.2 | 58.6 | > 1000 | 0.56 (≈ 1.04 µM) | 47.8 | > 1000 | MIC (Staphylococcus aureus [14]): 125 µg/mL (≈ 231 µM); MIC [15]: 25 µg/mL (≈ 46.3 µM); MIC (Enterococcus): 500 µg/mL (≈ 925 µM); Activity [13]: 47.3%
6 | GENTAMICIN | 0.5 | 0.25 | 0.05 | 1 | – | – | – | – | – | – | – | – | – | – | – | – | – | – | – | – | –
7 | NNC(=O)c1ccncc1 [ISONIAZID] | – | – | – | – | – | – | – | – | – | – | – | – | – | – | – | – | – | – | – | – | MIC [15]: 0.2 µg/mL (≈ 1.46 µM)
8 | CC(=O)c1c(C)nc(SCC(=O)Nc2ccc(OCc3ccccc3)cc2)n1-c1ccc(F)cc1 | 250 (≈ 511 µM) | 500 (≈ 1020 µM) | 100 (≈ 204 µM) | 125 (≈ 255 µM) | 84.7 | 125 (≈ 255 µM) | 46.8 | 56.2 | 91.8 | 85.9 | 72.4 | 1000 (≈ 2040 µM) | 63.7 | 60.8 | 84 | 62.3 | > 1000 | 0.45 (≈ 0.919 µM) | 47.4 | > 1000 | MIC (Staphylococcus aureus [14]): 1000 µg/mL (≈ 2040 µM); MIC [15]: 62.5 µg/mL (≈ 128 µM); MIC (Enterococcus): 250 µg/mL (≈ 511 µM); Activity [13]: 45.7%
9 | CC(=O)c1c(C)nc(SCC(=O)Nc2ccc(OC(=O)c3ccco3)cc2)n1-c1ccc(F)cc1 | 250 (≈ 507 µM) | 500 (≈ 1010 µM) | 100 (≈ 203 µM) | 250 (≈ 507 µM) | 82.1 | 125 (≈ 253 µM) | 34.6 | 48.2 | 85.1 | 81.7 | 79.6 | 500 (≈ 1010 µM) | 64.8 | 67.4 | 76.5 | 66.7 | 500 (≈ 1010 µM) | 0.36 (≈ 0.729 µM) | 55.9 | 500 (≈ 1010 µM) | MIC (Staphylococcus aureus [14]): 1000 µg/mL (≈ 2030 µM); MIC [15]: 250 µg/mL (≈ 507 µM); MIC (Enterococcus): 500 µg/mL (≈ 1010 µM); Activity [13]: 45.2%
